# Article PMC5516171 (Clinical Pharmacology in Drug Development, 2016)
# Entries after “also recorded” stand apart in the source; their conditions may differ.
# Columns and labels:
# [1] = tested on: rat peritoneal mast cells; experiment: In vitro mast cell degranulation, rat peritoneal mast cells; format: cell-based
# Outline: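 Freshly isolated rat peritoneal mast cells were resuspended in RPMI 1640 with 1% FBS. They were given increasing concentrations of the excipient peptide (up to 250 μg/mL), the siRNA drug substance (up to 1000 μg/mL), or both combined. Incubation was 37°C for 10 or 30 min. Supernatant histamine (nM ± SD) and chymase measured degranulation; LDH measured viability.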
# [2] = tested on: human mast cell line HMC‐1; experiment: In vitro mast cell degranulation, human mast cell line HMC‐1; format: cell-based; settings: HMC‐1 cells, 37°C, 30 minutes; up to 250 μg/mL ARC‐EX1 and ARC‐520 API
# Outline: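 HMC‑1 human mast cells were cultured in Iscove's medium with 2% FBS. They were exposed to increasing concentrations, up to 250 μg/mL, of the excipient peptide, the siRNA drug substance, or both combined. The positive control was phorbol myristate acetate plus calcium ionophore A23187. Incubation was 37°C for 30 min. Supernatants were assayed for histamine and β‑hexosaminidase (degranulation) and for LDH (viability).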
substance,measurement,setting,value
"ARC‐EX1: delivery excipient: masked, hepatocyte‐targeted L‐melittin‐derived peptide; masking group carboxydimethyl maleic anhydride N‐acetyl galactosamine (LIGAILKVLATGLPTLISWIKNKRKQ; CDM-NAG masking groups)",Concentration at which maximum histamine release was observed,[1]; 10 and 30 minutes of incubation,≥ 10000 ng/mL
same,Mast cell degranulation and histamine release,"[1]; 37°C, 10 or 30 minutes, up to 250 μg/mL ARC‐EX1 or 1000 μg/mL ARC‐520 API",major trigger; also recorded: induced mast cell degranulation and histamine release in a dose‐dependent manner
same,Mast cell degranulation and histamine release,[2],major trigger
